# Measured values published in ChEMBL document CHEMBL1147762, “A new chemical tool for exploring the physiological function of the PDE2 isozyme” (Bioorg Med Chem Lett, 2006).
# What was measured:
# [1] = target: High affinity cAMP-specific and IBMX-insensitive 3',5'-cyclic phosphodiesterase 8A (Homo sapiens, UniProt O60658); assay: Inhibitory activity against PDE8A by scintillation proximity assay
# How it was run: (§1)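 Scintillation proximity assay for phosphodiesterase inhibition. Enzyme is used at a concentration within the linear range, and its KM was measured. Final substrate concentration is 1 µM, below one-third of KM, so IC50 approximates Ki. Results are means of n experiments with standard deviation.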
# [2] = Turbidimetric solubility at pH 7; format: ADME, organism-based, Homo sapiens
# [3] = target: 3',5'-cyclic-AMP phosphodiesterase 4D (Homo sapiens, UniProt Q08499); assay: Inhibitory activity against PDE4D by scintillation proximity assay; how it was run: as §1
# [4] = Half life in rat liver microsome; format: ADME; details: liver microsomes
# [5] = target: cGMP-dependent 3',5'-cyclic phosphodiesterase (Homo sapiens, UniProt O00408); assay: Inhibitory activity against PDE2 by scintillation proximity assay
# How it was run: (§2)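 Phosphodiesterase inhibition run as a scintillation proximity assay, with enzyme at a concentration in the linear range. Final substrate was 1 µM, below one-third of the enzyme K_M, so that IC50 approximates Ki. Values are means of n experiments with standard deviation.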
# [6] = Basolateral Caco-2 cell membrane permeability; format: ADME, cell-based; details: human
# [7] = target: Phosphodiesterase 3 (Homo sapiens, UniProt Q14432+Q13370); assay: Inhibitory activity against PDE3 by scintillation proximity assay; format: protein assay; how it was run: as §2
# [8] = target: 3',5'-cyclic-AMP phosphodiesterase 4A (Homo sapiens, UniProt P27815); assay: Inhibitory activity against PDE4A by scintillation proximity assay; how it was run: as §2
# [9] = target: Phosphodiesterase 1 (Homo sapiens, UniProt P54750+Q01064+Q14123); assay: Inhibitory activity against PDE1 by scintillation proximity assay; format: protein assay; how it was run: as §2
# [10] = target: 3',5'-cyclic-AMP phosphodiesterase 4B (Homo sapiens, UniProt Q07343); assay: Inhibitory activity against PDE4B by scintillation proximity assay; how it was run: as §2
# [11] = Apical Caco-2 cell membrane permeability; format: ADME, cell-based; details: human
# [12] = target: cGMP-specific 3',5'-cyclic phosphodiesterase (Homo sapiens, UniProt O76074); assay: Inhibitory activity against PDE5 by scintillation proximity assay; how it was run: as §1
# [13] = target: 3',5'-cyclic-AMP phosphodiesterase 4C (Homo sapiens, UniProt Q08493); assay: Inhibitory activity against PDE4C by scintillation proximity assay; how it was run: as §1
# [14] = target: High affinity cAMP-specific and IBMX-insensitive 3',5'-cyclic phosphodiesterase 8B (Homo sapiens, UniProt O95263); assay: Inhibitory activity against PDE8B by scintillation proximity assay; how it was run: as §1
# [15] = target: High affinity cGMP-specific 3',5'-cyclic phosphodiesterase 9A (Homo sapiens, UniProt O76083); assay: Inhibitory activity against PDE9 by scintillation proximity assay; how it was run: as §1
# [16] = target: cAMP and cAMP-inhibited cGMP 3',5'-cyclic phosphodiesterase 10A (Homo sapiens, UniProt Q9Y233); assay: Inhibitory activity against PDE10 by scintillation proximity assay; how it was run: as §2
# Chain of 3',5'-cyclic-AMP phosphodiesterase 4A (P27815 whole entry): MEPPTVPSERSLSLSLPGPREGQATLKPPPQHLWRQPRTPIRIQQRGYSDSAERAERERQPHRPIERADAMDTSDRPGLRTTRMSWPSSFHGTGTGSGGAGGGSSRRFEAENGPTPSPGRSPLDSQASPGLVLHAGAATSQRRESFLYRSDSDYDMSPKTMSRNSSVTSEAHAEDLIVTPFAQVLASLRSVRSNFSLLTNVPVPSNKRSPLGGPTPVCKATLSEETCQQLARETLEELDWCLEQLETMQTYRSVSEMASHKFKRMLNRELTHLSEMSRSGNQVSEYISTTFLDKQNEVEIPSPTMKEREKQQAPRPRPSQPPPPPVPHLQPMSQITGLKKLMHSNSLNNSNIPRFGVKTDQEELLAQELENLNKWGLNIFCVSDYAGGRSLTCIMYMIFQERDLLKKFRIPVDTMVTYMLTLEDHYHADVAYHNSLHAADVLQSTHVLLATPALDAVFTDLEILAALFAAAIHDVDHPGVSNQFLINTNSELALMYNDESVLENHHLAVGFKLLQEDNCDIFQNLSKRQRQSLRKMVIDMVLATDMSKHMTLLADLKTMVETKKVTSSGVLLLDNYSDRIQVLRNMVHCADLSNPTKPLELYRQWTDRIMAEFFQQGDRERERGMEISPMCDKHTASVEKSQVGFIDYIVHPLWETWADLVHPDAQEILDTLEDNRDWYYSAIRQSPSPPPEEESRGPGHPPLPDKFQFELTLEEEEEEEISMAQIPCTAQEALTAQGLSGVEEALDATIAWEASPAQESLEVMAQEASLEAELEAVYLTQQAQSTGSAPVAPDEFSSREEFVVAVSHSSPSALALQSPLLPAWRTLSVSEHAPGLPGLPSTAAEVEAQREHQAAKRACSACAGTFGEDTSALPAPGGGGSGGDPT
# Chain of High affinity cAMP-specific and IBMX-insensitive 3',5'-cyclic phosphodiesterase 8A (O60658 whole entry): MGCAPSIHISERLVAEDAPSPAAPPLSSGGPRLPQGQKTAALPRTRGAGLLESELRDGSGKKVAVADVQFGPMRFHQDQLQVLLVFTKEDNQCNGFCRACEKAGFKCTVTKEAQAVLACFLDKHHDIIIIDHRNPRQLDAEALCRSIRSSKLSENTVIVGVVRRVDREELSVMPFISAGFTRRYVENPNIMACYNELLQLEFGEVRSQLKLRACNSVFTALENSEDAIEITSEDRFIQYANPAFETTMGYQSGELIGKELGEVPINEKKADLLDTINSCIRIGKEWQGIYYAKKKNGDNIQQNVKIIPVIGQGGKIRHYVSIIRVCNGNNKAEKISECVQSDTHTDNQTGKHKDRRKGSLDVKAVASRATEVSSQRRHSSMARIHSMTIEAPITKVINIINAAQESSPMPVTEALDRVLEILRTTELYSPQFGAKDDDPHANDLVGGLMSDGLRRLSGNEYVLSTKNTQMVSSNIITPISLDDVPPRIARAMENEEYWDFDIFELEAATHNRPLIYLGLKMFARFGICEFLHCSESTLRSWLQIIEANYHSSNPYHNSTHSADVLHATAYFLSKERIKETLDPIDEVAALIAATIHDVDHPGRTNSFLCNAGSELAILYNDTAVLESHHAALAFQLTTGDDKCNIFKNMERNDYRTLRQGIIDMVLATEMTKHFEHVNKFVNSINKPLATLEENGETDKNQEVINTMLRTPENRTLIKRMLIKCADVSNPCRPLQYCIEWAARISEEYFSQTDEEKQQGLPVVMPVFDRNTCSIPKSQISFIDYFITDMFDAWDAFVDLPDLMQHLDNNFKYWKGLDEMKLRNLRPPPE
# Chain of 3',5'-cyclic-AMP phosphodiesterase 4B (Q07343 whole entry): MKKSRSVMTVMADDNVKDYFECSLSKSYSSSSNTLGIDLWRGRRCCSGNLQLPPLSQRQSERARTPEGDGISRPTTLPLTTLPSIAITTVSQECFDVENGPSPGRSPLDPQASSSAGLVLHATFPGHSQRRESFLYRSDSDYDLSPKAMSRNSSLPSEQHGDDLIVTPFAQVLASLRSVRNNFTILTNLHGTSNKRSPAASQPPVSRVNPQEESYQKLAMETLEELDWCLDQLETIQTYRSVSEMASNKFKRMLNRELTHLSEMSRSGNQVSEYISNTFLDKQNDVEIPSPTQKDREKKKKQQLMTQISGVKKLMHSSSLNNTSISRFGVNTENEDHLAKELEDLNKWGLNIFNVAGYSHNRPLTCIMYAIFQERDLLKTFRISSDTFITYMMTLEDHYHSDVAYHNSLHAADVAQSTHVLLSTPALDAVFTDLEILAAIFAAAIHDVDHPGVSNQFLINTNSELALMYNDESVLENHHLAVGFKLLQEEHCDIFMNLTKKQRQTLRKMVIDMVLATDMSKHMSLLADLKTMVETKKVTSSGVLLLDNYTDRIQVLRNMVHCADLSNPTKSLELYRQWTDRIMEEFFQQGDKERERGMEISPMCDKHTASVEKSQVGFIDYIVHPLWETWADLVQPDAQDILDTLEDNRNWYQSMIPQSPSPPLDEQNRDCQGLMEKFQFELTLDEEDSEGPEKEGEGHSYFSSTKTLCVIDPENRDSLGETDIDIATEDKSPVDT
# Chain of cGMP-dependent 3',5'-cyclic phosphodiesterase (O00408 whole entry): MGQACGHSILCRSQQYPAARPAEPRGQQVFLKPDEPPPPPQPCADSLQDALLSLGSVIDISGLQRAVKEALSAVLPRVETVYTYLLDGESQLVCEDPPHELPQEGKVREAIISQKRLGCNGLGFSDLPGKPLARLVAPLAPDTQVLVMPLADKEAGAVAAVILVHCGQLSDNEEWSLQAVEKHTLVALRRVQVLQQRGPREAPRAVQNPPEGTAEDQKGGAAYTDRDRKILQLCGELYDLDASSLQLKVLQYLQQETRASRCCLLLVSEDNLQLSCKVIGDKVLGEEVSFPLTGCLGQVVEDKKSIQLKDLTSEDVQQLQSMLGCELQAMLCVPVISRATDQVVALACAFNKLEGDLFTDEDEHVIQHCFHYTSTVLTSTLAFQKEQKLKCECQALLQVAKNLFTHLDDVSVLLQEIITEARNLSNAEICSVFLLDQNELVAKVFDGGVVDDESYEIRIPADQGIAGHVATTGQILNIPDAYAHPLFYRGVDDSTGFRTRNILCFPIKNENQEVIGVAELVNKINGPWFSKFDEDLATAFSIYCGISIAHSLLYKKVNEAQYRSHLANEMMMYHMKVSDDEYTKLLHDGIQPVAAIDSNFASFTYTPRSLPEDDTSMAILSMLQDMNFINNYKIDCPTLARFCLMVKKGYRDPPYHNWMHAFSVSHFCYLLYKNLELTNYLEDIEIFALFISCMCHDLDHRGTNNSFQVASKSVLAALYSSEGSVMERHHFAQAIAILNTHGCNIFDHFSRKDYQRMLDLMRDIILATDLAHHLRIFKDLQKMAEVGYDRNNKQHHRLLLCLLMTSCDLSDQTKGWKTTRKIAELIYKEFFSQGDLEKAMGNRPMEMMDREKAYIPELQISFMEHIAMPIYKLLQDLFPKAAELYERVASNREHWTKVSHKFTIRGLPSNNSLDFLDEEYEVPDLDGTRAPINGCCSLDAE
# Chain of High affinity cAMP-specific and IBMX-insensitive 3',5'-cyclic phosphodiesterase 8B (O95263 whole entry): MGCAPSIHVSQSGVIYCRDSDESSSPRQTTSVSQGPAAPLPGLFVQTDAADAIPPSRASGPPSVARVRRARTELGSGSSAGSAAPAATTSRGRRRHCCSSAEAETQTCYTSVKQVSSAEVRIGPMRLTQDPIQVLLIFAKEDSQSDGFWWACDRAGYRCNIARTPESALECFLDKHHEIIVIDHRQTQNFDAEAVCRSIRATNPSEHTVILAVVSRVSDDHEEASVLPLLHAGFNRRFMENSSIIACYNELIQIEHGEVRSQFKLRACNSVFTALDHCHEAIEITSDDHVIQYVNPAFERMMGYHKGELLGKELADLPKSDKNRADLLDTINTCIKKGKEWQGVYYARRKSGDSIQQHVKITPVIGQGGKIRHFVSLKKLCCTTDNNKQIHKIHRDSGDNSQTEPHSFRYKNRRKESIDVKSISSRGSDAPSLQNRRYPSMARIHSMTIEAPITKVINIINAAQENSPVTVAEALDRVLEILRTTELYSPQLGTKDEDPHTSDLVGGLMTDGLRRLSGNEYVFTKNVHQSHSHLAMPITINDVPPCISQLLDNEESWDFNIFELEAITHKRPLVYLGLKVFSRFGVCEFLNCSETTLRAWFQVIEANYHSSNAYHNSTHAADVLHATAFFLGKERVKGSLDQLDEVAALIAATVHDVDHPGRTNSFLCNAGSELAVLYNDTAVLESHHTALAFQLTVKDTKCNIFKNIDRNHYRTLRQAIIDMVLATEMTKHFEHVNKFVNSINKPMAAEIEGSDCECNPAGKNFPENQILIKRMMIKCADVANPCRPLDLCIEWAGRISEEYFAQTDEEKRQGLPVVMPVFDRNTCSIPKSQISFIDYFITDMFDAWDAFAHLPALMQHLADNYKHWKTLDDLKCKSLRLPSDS
# Chain of 3',5'-cyclic-AMP phosphodiesterase 4C (Q08493 whole entry): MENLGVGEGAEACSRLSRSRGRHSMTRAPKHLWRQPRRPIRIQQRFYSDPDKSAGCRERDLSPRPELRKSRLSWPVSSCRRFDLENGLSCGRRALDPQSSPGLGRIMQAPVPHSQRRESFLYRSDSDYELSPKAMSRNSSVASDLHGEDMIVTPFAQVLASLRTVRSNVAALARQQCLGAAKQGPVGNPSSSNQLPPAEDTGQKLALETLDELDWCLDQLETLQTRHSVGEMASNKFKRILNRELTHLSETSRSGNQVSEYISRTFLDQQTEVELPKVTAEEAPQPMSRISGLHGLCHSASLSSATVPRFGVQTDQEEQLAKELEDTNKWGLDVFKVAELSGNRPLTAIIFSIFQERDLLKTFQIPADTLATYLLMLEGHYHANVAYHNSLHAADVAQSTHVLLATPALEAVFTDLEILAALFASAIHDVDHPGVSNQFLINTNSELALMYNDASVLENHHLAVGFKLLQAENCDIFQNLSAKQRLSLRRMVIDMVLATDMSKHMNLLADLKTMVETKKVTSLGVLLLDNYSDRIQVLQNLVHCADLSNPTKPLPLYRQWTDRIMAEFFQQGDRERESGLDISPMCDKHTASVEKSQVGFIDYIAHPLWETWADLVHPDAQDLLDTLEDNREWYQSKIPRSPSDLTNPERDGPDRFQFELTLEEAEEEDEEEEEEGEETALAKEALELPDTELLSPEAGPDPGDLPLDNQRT
structure (smiles),measurement,setting,value
CCCCCC[C@H]([C@H](C)O)n1cnc2c(N)ncnc21 [(+)-EHNA],IC50,[1],> 16 µM
same,solubility kinetic,[2],> 65 µg/mL
same,IC50,[3],> 16 µM
same,half-life,[4],31 min
same,IC50,[5],635 nM
same,Papp,[6],18 ×10⁻⁶ cm/s
same,IC50,[7],> 16 µM
same,IC50,[8],> 16 µM
same,IC50,[9],> 16 µM
same,IC50,[10],> 16 µM
same,Papp,[11],34 ×10⁻⁶ cm/s
same,IC50,[12],> 16 µM
same,IC50,[13],> 16 µM
same,IC50,[14],> 16 µM
same,IC50,[15],> 16 µM
same,IC50,[16],> 16 µM
